Our source for the inhibition and Activity values is ChEMBL document CHEMBL4000162, “Arborinane Triterpenoids from Rubia philippinensis Inhibit Proliferation and Migration of Vascular Smooth Muscle Cells Induced by the Platelet-Derived Growth Factor” (J Nat Prod, 2016).

Active and inactive are the calls of the source. The rule behind the calls is not given here.

For series [1], the system named is VSMC. Nature of the series: Antiproliferative activity against PDGF-BB-stimulated rat VSMC at 10 to 30 uM preincubated for 24 hrs followed by PDGF-BB addition measured after 24 hrs by MTT assay. In kind it is functional, cell-based. Summed up:
(§1)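 Rat aortic VSMCs seeded at 3.5 × 10^4 cells/mL and grown in DMEM/10% FBS at 37 °C to 70% confluence. Serum-starved 24 h, given compound for 24 h (paclitaxel 1 μM reference), then stimulated with 25 ng/mL PDGF-BB for 24 h. MTT 5 mg/mL in serum-free DMEM for 4 h, DMSO solubilisation, absorbance read at 565 nm. Means ± SEM of triplicates.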
(In general: Formazan colour is commonly taken as a measure of viable cells.)

Series [2] in a line: Cytotoxicity against rat VSMC assessed as decrease in cell viability at 10 to 30 uM after 48 hrs by MTT assay. In kind it is cell-based. Summed up: (§2)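 Rat aortic VSMCs seeded at 3.5 × 10^4 cells/mL in DMEM/10% FBS and grown to 70% confluence, then serum-free for 24 h. Exposed to compound for 48 h without PDGF (digitonin 100 μg/mL reference). Viability by MTT: 5 mg/mL for 4 h, DMSO, absorbance at 565 nm. Means ± SEM.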

Series [3] can be described thus: Antiproliferative activity against PDGF-BB-stimulated rat VSMC at 5 uM preincubated for 24 hrs followed by PDGF-BB addition measured after 24 hrs by MTT assay relative to control. In kind it is functional. In a few lines:
as §1

A short description of series [4]: Cytotoxicity against rat VSMC assessed as decrease in cell viability at 5 uM after 48 hrs by MTT assay. In kind it is cell-based. Summed up:
as §2

Series [5] can be described thus: (§3) Antimigratory activity against PDGF-BB-stimulated rat VSMC at 30 uM preincubated for 2 hrs followed by PDGF-BB addition measured after 48 hrs by scratch wound-healing assay. It is filed as functional. In a few lines: (§4)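 Rat aortic VSMCs (enzymatic dispersion; DMEM, 10% FBS) grown in 12-well plates to >90% confluence, serum-starved 24 h, scratched with two lines and imaged at 0 h. Pretreated 2 h with compound (paclitaxel 1 μM as reference), then 25 ng/mL PDGF-BB for 48 h. Fixed in 100% MeOH, stained with 0.5% crystal violet, migration area quantified from images. Means ± SEM of triplicate experiments.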

Series [6] relates to VSMC. Nature of the series: Antimigratory activity against PDGF-BB-stimulated rat VSMC preincubated for 2 hrs followed by PDGF-BB addition measured after 48 hrs by scratch wound-healing assay. It is filed as functional, cell-based. Summed up: as §4
The nature of series [7]: Antimigratory activity against PDGF-BB-stimulated rat VSMC at 10 uM preincubated for 2 hrs followed by PDGF-BB addition measured after 48 hrs by scratch wound-healing assay. It is filed as functional. Summed up:
as §4

In series [8] the test system is VSMC. Description: Antimigratory activity against PDGF-BB-stimulated rat VSMC preincubated for 2 hrs followed by PDGF-BB addition measured after 48 hrs by photograph-based scratch wound-healing assay. In kind it is functional, cell-based. In a few lines:
as §4

Series [9] concerns VSMC. Nature of the series: Antimigratory activity against PDGF-BB-stimulated rat VSMC at 10 to 30 uM preincubated for 2 hrs followed by PDGF-BB addition measured after 48 hrs by scratch wound-healing assay. In kind it is functional, cell-based. Summed up: as §4
Series [10] deals with VSMC. Nature of the series: Antiproliferative activity against PDGF-BB-stimulated rat VSMC at 30 uM preincubated for 24 hrs followed by PDGF-BB addition measured after 24 hrs by MTT assay. It is filed as functional, cell-based. Summed up: as §1
A short description of series [11]: Cytotoxicity against rat VSMC assessed as decrease in cell viability at 30 uM after 48 hrs by MTT assay. It is filed as cell-based. Summed up: as §2
Series [12] concerns VSMC. Described as §3. It is filed as functional. In a few lines:
as §4

In the case of `CC(=O)O[C@@H]1C[C@@H](C(C)C)[C@]2(C)CC[C@@]3(C)[C@H]4C(=CC[C@]3(C)[C@@H]12)[C@@]1(C)C=CC(=O)C(C)(C)[C@@H]1C[C@@H]4O`, the inhibition (commonly the relative decrease from the control value, in per cent) with VSMC [1] was “Active”. The Activity result in [2] is on record as “Toxic”; in series [4] it was “Non-Toxic”. Also, the inhibition at 5 µM in series [3] turned out to be 41.1%.
Consider `CC(=O)O[C@H]1CC[C@]2(C)C3=CC[C@]4(C)[C@H]5[C@H](O)C[C@@H](C(C)C)[C@]5(CO)CC[C@@]4(C)[C@@H]3[C@@H](O)C[C@H]2C1(C)C`, for which the Activity result is “Non-Toxic” in series [2]; 57.6% in [5]; “Dose-dependent effect” with VSMC [6]; 38.5% in series [7]; “Dose-dependent effect” with VSMC [8].
`CC(=O)O[C@@H]1C[C@@H](C(C)C)[C@]2(C)CC[C@@]3(C)[C@H]4C(=CC[C@]3(C)[C@@H]12)[C@@]1(C)CC[C@H](O)C(C)(C)[C@@H]1C[C@@H]4O`: in the series with VSMC [1], the inhibition entry is “Active”. In addition, in [2], the Activity result is on record as “Toxic”. Further, in the series on VSMC [9], the outcome was Active.
Turning to `CC(=O)OC[C@@]12CC[C@@]3(C)[C@H]4C(=CC[C@]3(C)[C@H]1[C@H](O)C[C@H]2C(C)C)[C@@]1(C)CC[C@H](OC(C)=O)C(C)(C)[C@@H]1C[C@@H]4O`, in the series with VSMC [10], the inhibition result is “Active”. In addition, the Activity result in [11] is “Toxic”. The outcome with VSMC [12] was Active.
Turning to `CC(C)[C@@H]1C[C@@H]2OC[C@]13CC[C@@]1(C)[C@H]4C(=CC[C@]1(C)[C@@H]23)[C@@]1(C)CC[C@H](O)C(C)(C)[C@@H]1C[C@@H]4O`, the inhibition result with VSMC [1] is “Active”. Also, the Activity entry in series [2] is recorded as “Toxic”; in [4], “Non-Toxic”. Moreover, in series [3], the inhibition at 5 µM came out at 62.6%. In the series on VSMC [9], the result was Active.
